The results in this text go back to ChEMBL document CHEMBL1255283, “Comparative efficacies of rifaximin and vancomycin for treatment of Clostridium difficile-associated diarrhea and prevention of disease recurrence in hamsters” (2008).

Activity calls are given as the source filed them. The rule behind the calls is not given here.

Test [1] relates to Clostridioides difficile. Kind of test: Antibacterial activity against Clostridium difficile VPI 10463 infected in golden syrian hamster assessed as body weight loss at 100 mg/kg/day for 5 days measured after 7 days relative to initial body weight. It is filed as functional. Put shortly: (§1)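 Prevention design in hamsters (n = 10/group): clindamycin phosphate 10 mg/kg sc on day 0, oral gavage infection with C. difficile VPI 10463 on day 1. Rifaximin suspended in 0.1 M phosphate buffer pH 7.4 plus 4.5‰ SDS, given by gavage once daily from day 1 for 5 doses; vehicle and uninfected controls. Survivors sacrificed day 7. Weight change is % of initial body weight; non-survivors excluded.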

In test [2] the test system is Clostridioides difficile. Kind of test: Antibacterial activity against Clostridium difficile VPI 10463 infected in golden syrian hamster assessed as body weight gain at 100 mg/kg/day for 5 days relative to initial body weight. It is filed as functional. Put shortly:
(§2)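 Relapse study: hamsters given clindamycin phosphate 10 mg/kg sc on day 0 and infected with VPI 10463 by gavage on day 1. Daily oral rifaximin by gavage in SDS/phosphate buffer vehicle on days 2–6. Animals followed about one month for recurrence, with Kaplan-Meier survival. Body weight tracked over time as % of initial weight.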

The test system of test [3] is Clostridioides difficile. Kind of test: Antibacterial activity against Clostridium difficile VPI 10463 infected in golden syrian hamster assessed as survival of the […] at 100 mg/kg/day administered 24 hrs after infection for 5 days measured after 7 days. It is filed as functional, organism-based. Put shortly:
(§3)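 Treatment design in hamsters (10/group per cohort): clindamycin phosphate 10 mg/kg sc on day 0, gavage infection with VPI 10463 on day 1. Oral rifaximin, suspended in phosphate buffer pH 7.4 with 4.5‰ SDS, given daily by gavage from day 2 for five doses. Survival read at day 7, with Kaplan-Meier and log-rank analysis.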

Test [4] has as its system Clostridioides difficile. Kind of test: Antibacterial activity against Clostridium difficile VPI 10463 infected in golden syrian hamster assessed as survival of the […] at 100 mg/kg/day for 5 days measured after 7 days. It is filed as functional. Put shortly:
as §1

For test [5], the system named is Clostridioides difficile. Kind of test: Antibacterial activity against Clostridium difficile VPI 10463 infected in golden syrian hamster assessed as survival of the […] at 25 mg/kg/day administered 24 hrs after infection for 5 days measured after 28 days. It is filed as functional, organism-based. Summed up:
as §2

The test system of test [6] is Clostridioides difficile. In words: Antibacterial activity against Clostridium difficile VPI 10463 infected in golden syrian hamster assessed as body weight loss at 50 mg/kg/day for 5 days measured after 7 days relative to initial body weight. It is filed as functional. Summed up: as §1
Test [7] has as its system Clostridioides difficile. In words: Antibacterial activity against Clostridium difficile VPI 10463 infected in golden syrian hamster assessed as survival of the […] at 100 mg/kg/day administered 24 hrs after infection for 5 days measured after 28 days. It is filed as functional. Put shortly:
as §2

Test [8] relates to Clostridioides difficile. Kind of test: Antibacterial activity against Clostridium difficile VPI 10463 infected in golden syrian hamster assessed as survival of the […] at 50 mg/kg/day administered 24 hrs after infection for 5 days measured after 7 days. It is filed as functional, organism-based. Put shortly:
as §3

Test [9] relates to Clostridioides difficile. In words: Antibacterial activity against Clostridium difficile VPI 10463 infected in golden syrian hamster assessed as body weight loss at 25 mg/kg/day for 5 days measured after 7 days relative to initial body weight. It is filed as functional. Summed up: as §1
Test [10] concerns Clostridioides difficile. In words: Antibacterial activity against Clostridium difficile VPI 10463 infected in golden syrian hamster assessed as survival of the […] at 50 mg/kg/day administered 24 hrs after infection for 5 days measured after 28 days. It is filed as functional, organism-based. Put shortly: as §2
In test [11] the test system is Clostridioides difficile. In words: Antibacterial activity against Clostridium difficile VPI 10463 infected in golden syrian hamster assessed as survival of the […] at 50 mg/kg/day for 5 days measured after 7 days. It is filed as functional. Summed up:
as §1

Test [12] deals with Clostridioides difficile. In words: Antibacterial activity against Clostridium difficile VPI 10463 infected in golden syrian hamster assessed as survival of the […] at 25 mg/kg/day administered 24 hrs after infection for 5 days measured after 7 days. It is filed as functional. Summed up: as §3

For the compound `CO[C@H]1/C=C/O[C@@]2(C)Oc3c(C)c(O)c4c(O)c(c5c(nc6cc(C)ccn65)c4c3C2=O)NC(=O)/C(C)=C\C=C\[C@H](C)[C@H](O)[C@@H](C)[C@@H](O)[C@@H](C)[C@H](OC(C)=O)[C@@H]1C` [RIFAXIMIN], the Activity in [1] is -8.1%; in test [2] it was 16.7%; in [6], -7.9%; in test [9], -8.4%. Further, the result in test [3], in test [5], in [8] and in test [10] was Active. Also, the survival at 100 mg/kg/day amounted to 80% in [4] and 100% in test [7]. Besides, the survival at 50 mg/kg/day in [11] worked out at 70%.

`CN[C@H](CC(C)C)C(=O)N[C@H]1C(=O)N[C@@H](CC(N)=O)C(=O)N[C@H]2C(=O)N[C@H]3C(=O)N[C@H](C(=O)N[C@H](C(=O)O)c4cc(O)cc(O)c4-c4cc3ccc4O)[C@H](O)c3ccc(c(Cl)c3)Oc3cc2cc(c3O[C@@H]2O[C@H](CO)[C@@H](O)[C@H](O)[C@H]2O[C@H]2C[C@](C)(N)[C@H](O)[C@H](C)O2)Oc2ccc(cc2Cl)[C@H]1O` [VANCOMYCIN]: the outcome in test [5], in test [8] and in [10] was Active. Further, the Activity in test [6] is reported as -6.6%. Moreover, the survival at 100 mg/kg/day in test [7] is 25%. In addition, in test [12], the survival at 25 mg/kg/day was 80%. Further, in test [11], the survival at 50 mg/kg/day was 70%.
